# Activity calls are given as the source filed them.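 The calls were made as follows: active = FXR activation with a fold change above 2; inactive = the rest.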
# Molecular target: Bile acid receptor (Homo sapiens) (UniProt Q96RI1)
# Assay: FXR activators in GAL4 reporter cells, late-stage follow-up, selectivity assay for RORA inverse agonist project, cell-based, luciferase luminescence, assay provider, powder samples (AID 463145)
# Settings: HEK293T GAL4-FXR LBD luciferase reporter, 18-24 h; at 10 µM; active compounds read high
# Method in brief: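 Assay system: HEK293T GAL4-FXR LBD luciferase reporter cells; Times: 20 h compound treatment; Technique: luciferase luminescence.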
# Chain of Bile acid receptor (Homo sapiens) (Q96RI1 whole entry, looked up, the tested form may be a part): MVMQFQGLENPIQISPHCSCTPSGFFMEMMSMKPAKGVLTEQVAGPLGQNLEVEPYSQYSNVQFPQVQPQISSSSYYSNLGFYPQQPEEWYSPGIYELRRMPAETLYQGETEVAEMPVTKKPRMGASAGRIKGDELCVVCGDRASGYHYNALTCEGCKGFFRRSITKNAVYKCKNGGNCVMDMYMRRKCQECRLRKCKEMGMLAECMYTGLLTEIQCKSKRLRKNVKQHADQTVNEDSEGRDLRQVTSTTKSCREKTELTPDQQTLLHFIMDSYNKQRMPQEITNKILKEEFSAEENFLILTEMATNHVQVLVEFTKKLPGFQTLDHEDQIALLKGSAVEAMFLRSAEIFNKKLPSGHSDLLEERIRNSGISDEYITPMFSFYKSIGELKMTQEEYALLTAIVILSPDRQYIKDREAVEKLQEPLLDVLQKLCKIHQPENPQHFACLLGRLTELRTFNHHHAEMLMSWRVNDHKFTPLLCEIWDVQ
row,SMILES,fold change
1,O=C(Nc1ccc(C(O)(C(F)(F)F)C(F)(F)F)cc1)c1ccccc1C(F)(F)F,0.846 (inactive)
2,O=S(=O)(Nc1ccc(C(O)(C(F)(F)F)C(F)(F)F)cc1)c1cccs1,1.21 (inactive)

# Further lines, results first:
row,fold change,SMILES
1,1.14 (inactive),O=C(Nc1ccc(C(O)(C(F)(F)F)C(F)(F)F)cc1)c1ccc(Cl)cc1
2,1.52 (inactive),O=C(Nc1ccc(C(O)(C(F)(F)F)C(F)(F)F)cc1)c1ccc(F)cc1F
3,1.07 (inactive),O=C(Nc1ccc(C(O)(C(F)(F)F)C(F)(F)F)cc1)c1ccc(F)cc1Cl
4,1.06 (inactive),O=C(Nc1ccc(C(O)(C(F)(F)F)C(F)(F)F)cc1)c1c(F)cccc1F

# — PubChem BioAssay AID463145 (The Scripps Research Institute Molecular Screening Center, 2010)
